# In ChEMBL document CHEMBL5053483, “Structure-Activity Relationship Study of Dexrazoxane Analogues Reveals ICRF-193 as the Most Potent Bisdioxopiperazine against Anthracycline Toxicity to Cardiomyocytes Due to Its Strong Topoisomerase IIβ Interactions” (J Med Chem, 2021):
# Activity calls are given as the source filed them. The calls are words filed in the database; no cut-off is given here.
# Experiments:
# [1] = system: Neonatal ventricular cardiomyocytes; experiment: (§1) Cardioprotective activity against DAU-induced cardiotoxicity in Wistar rat neonatal ventricular cardiomyocytes preincubated for 3 hrs followed by DAU addition for 3 hrs and further incubated for 48 hrs in drug free medium by LDH assay; format: functional, tissue-based; conditions: time 6.0 hrs
# How it was run: (§2)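 Neonatal rat ventricular cardiomyocytes from collagenase II digests, preplated 2 h, 400 000 cells/well. Kept in serum- and pyruvate-free DMEM/F12. Cells pretreated 3 h with compound (10–100 μM), then co-incubated 3 h with 1.2 μM daunorubicin or without it. After 48 h in drug-free medium, LDH released to the medium was measured at 340 nm as percent of total LDH; four experiments.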
# HL-60 [2] = experiment: Antiproliferative activity against human HL-60 cells at 100 uM after 72 hrs by XTT assay; format: functional, cell-based
# How it was run: (§3)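 HL-60 (ATCC) grown in RPMI-1640 with 10% FBS and antibiotics at 37 °C, 5% CO2. Seeded at 10 000 cells/well, exposed to compound for 72 h. XTT/PMS (1 mg/mL XTT, 50 μM PMS in PBS) added, absorbance read at 450 nm after 4 h. Results as percent of DMSO control; four independent experiments.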
# HL-60 [3] = experiment: Antiproliferative activity against human HL-60 cells assessed as increase in daunorubicin activity at 100 uM after 72 hrs in presence of 15 nM of daunorubicin by XTT assay
# [4] = Cytotoxicity against Wistar rat neonatal ventricular cardiomyocytes at 1.2 uM by LDH assay; format: tissue-based; how it was run: as §2
# HL-60 [5] = experiment: Antiproliferative activity against human HL-60 cells after 72 hrs by XTT assay; format: functional, cell-based; conditions: HL-60, 72 h; how it was run: as §3
# [6] = as §1; format: functional, tissue-based; how it was run: as §2
# [7] = molecular target: DNA topoisomerase 2-alpha (Homo sapiens, UniProt P11388); experiment: Inhibition of human TOP2A assessed as reduction in […] using kDNA as substrate incubated for 30 min
# Chain of DNA topoisomerase 2-alpha (P11388 whole entry): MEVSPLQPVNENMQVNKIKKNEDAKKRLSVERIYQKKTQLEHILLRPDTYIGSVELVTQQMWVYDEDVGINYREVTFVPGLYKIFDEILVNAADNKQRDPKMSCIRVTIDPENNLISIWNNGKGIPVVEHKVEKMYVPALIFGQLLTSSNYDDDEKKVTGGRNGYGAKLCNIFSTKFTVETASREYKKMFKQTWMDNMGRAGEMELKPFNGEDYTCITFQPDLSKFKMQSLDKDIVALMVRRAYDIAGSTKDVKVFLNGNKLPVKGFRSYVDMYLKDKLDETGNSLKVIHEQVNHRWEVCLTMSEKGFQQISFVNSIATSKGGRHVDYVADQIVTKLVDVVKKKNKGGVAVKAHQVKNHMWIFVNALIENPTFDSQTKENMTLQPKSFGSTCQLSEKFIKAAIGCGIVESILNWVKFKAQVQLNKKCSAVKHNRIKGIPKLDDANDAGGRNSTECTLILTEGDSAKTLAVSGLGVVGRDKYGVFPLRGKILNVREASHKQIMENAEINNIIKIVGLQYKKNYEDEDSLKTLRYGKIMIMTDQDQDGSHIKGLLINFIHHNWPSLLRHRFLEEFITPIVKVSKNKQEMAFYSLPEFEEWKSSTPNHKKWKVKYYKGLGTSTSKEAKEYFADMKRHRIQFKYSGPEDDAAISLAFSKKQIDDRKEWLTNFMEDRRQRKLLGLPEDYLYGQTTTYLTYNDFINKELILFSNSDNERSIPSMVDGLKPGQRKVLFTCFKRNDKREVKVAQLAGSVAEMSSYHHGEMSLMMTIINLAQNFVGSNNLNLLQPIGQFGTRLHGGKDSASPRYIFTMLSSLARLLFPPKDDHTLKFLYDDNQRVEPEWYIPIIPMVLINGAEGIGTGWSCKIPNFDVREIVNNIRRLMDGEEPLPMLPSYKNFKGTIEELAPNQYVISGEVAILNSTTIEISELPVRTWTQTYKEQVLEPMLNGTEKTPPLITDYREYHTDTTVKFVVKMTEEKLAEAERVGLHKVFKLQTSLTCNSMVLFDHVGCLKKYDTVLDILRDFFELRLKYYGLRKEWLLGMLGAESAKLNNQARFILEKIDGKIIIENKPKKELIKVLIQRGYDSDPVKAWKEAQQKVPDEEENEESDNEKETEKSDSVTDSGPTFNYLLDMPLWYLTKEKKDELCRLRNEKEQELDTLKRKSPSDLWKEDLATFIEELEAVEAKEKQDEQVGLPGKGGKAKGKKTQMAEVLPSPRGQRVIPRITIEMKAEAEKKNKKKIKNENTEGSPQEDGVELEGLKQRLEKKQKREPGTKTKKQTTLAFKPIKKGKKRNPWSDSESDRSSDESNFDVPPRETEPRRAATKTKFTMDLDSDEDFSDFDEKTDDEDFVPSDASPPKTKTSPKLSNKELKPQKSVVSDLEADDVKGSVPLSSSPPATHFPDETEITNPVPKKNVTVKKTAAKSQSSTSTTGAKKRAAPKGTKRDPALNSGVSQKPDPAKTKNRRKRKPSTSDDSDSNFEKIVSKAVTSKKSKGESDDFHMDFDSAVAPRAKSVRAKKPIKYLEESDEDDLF
# How it was run: (§4)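 Recombinant human TOP2A or TOP2B incubated with kDNA for 30 min at 37 °C. Buffer: 55 mM Tris-HCl pH 7.5, 135 mM NaCl, 10 mM MgCl2, 5 mM DTT, 0.1 mM EDTA, 3 mM ATP, 100 μg/mL BSA, 1% final DMSO. Compounds tested at 1–1000 μM. Products resolved on 1% agarose, SYBR Safe stained. Signal normalized to the untreated control on the same gel; three measurements.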
# DNA topoisomerase 2-beta = DNA topoisomerase 2-beta (Homo sapiens, UniProt Q02880); experiment: Inhibition of human TOP2B assessed as reduction in […] using kDNA as substrate incubated for 30 min; how it was run: as §4
# Chain of DNA topoisomerase 2-beta (Q02880 whole entry): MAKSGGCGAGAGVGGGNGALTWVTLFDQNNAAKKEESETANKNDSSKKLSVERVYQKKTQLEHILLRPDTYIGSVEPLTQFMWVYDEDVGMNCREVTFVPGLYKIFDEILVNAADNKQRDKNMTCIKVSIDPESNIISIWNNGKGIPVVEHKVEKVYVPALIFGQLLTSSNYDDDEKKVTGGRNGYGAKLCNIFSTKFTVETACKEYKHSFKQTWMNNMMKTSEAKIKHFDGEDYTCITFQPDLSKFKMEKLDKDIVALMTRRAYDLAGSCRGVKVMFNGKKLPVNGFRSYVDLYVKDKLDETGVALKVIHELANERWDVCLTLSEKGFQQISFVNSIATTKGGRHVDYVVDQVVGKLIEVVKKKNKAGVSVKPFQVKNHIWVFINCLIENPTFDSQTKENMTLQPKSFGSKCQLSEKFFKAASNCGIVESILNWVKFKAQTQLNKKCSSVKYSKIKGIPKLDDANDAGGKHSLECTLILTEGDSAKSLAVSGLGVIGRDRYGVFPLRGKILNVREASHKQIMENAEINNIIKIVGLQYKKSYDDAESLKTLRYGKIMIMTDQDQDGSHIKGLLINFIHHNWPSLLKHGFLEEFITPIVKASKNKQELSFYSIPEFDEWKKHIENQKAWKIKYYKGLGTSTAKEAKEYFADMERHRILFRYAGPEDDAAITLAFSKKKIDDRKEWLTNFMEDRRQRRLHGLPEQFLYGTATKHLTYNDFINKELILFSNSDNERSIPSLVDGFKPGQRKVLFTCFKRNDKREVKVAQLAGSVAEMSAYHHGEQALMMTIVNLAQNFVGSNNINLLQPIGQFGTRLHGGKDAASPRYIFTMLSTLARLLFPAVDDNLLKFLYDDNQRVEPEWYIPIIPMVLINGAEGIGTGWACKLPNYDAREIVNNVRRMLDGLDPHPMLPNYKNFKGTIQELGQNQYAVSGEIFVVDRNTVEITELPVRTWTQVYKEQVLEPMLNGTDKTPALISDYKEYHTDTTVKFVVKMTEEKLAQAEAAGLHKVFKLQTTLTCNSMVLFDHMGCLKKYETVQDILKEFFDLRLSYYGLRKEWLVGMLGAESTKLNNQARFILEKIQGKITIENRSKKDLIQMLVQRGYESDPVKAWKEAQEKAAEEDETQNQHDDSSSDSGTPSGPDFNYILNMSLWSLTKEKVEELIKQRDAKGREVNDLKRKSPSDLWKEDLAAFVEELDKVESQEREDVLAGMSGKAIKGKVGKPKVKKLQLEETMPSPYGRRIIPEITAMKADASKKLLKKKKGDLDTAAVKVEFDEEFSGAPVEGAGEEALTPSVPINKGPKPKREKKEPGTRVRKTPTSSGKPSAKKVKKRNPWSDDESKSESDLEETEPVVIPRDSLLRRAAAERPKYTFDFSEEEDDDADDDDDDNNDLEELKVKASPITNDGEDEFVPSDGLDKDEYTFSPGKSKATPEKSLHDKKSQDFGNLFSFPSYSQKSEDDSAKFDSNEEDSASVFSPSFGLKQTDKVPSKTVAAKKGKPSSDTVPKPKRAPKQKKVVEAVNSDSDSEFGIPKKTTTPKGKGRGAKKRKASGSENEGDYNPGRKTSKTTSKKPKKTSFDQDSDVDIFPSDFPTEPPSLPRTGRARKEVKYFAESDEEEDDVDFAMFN
# [8] = Metal chelating activity assessed as displacement of Fe3+ from DAU-Fe3+ complex measured for 10 mins by spectrophotometric method
# How it was run: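 DAU–Fe3+ complex (3:1) placed in 50 mM Tris/150 mM KCl, pH 7.4, room temperature, at 45 μM DAU and 15 μM Fe3+ final. After 3 min of equilibration, compound (100 μM) was added, with EDTA or SIH as reference chelators. Absorbance at 600 nm followed for 10 min, and the endpoint absorbance was compared.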
compound,measurement,setting,value
CC(C)(CN1CC(=O)NC(=O)C1)N1CC(=O)NC(=O)C1,Activity,[1],inactive
CN(CCN(C)C1CC(=O)NC1=O)C1CC(=O)NC1=O (stereo unspecified),Activity,HL-60 [2],Active
same,Activity,HL-60 [3],Active
O=C1CN(CC(O)CN2CC(=O)NC(=O)C2)CC(=O)N1,Activity,HL-60 [2],Active
COc1cccc2c1C(=O)c1c(O)c3c(c(O)c1C2=O)C[C@@](O)(C(C)=O)C[C@@H]3O[C@H]1C[C@H](N)[C@H](O)[C@H](C)O1 [DAUNORUBICIN],Activity,[4],40%
same,IC50,HL-60 [5],0.015 µM
C[C@@H](CN1CC(=O)NC(=O)C1)N1CC(=O)NC(=O)C1 [DEXRAZOXANE],EC50,[6],101 µM
same,IC50,HL-60 [5],18 µM
same,IC50,[7],40 µM
same,IC50,DNA topoisomerase 2-beta,50 µM
same,Activity,[8],77%
